Assay outcomes: PubChem BioAssay, Broad Institute
N-glyco inh: N-linked glycosylation inhibition. D54 ERlucT glycosylation luciferase reporter, 24 h; percent of 100 nM tunicamycin response. reporter increase, % at 12.5 µM. 360,000 tested, 0.23% active;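 active = mean luciferase reporter signal, scaled so untreated is 0 and the glycosylation-blocking control 100, at or above a set limit in every replicate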;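 note: luciferase carries N-glycosylation sites so blocking glycosylation raises the light; 0% = median of neutral control wells and 100% = median of 100 nM tunicamycin wells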
AF4-AF9 inh: MLL-AF4/AF9 protein interaction inhibition. P42568. AlphaScreen, biotin-AF4 peptide binding to FLAG-AF9. inhibition, % at 10 µM. 350,000 tested, 0.47% active. AID 651704;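 active = every replicate reaching a set inhibition limit, whatever the replicate mean, cut at about 25% in these data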;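 note: 0% = plate neutral control median and 100% = total signal loss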
Target sequence (P42568 whole entry, looked up): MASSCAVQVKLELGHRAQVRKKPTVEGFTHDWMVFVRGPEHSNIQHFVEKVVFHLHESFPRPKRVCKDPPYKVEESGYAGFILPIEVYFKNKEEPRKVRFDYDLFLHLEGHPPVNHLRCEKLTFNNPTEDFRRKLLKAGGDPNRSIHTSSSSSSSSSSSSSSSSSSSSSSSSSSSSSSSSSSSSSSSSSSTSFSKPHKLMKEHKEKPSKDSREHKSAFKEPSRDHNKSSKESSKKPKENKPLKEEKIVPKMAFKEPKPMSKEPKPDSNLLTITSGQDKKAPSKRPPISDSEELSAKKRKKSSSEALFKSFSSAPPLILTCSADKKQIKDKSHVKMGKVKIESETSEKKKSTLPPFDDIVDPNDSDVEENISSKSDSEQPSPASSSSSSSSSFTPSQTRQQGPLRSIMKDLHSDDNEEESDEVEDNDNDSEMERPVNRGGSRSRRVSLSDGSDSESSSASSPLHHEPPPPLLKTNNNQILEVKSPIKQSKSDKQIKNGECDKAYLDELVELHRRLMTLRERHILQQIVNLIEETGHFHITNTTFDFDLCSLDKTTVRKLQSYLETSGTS
Env fusion inh: blocks HIV Env-driven cell-cell fusion; inhibition, % at 12.3 µM; HeLa-JRFL Env/CEM21 cell fusion, luciferase; 360,000 tested, 1.1% active; AID 651610;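 active = mean replicate inhibition score of at least 50 and every replicate individually at or above 50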;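 note: 0% = plate neutral controls and 100% = maraviroc near 300 nM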
PAX8 inh HTS: lowers PAX8-driven luciferase in RMG-I cells; RMG-I TPO-luciferase reporter, SteadyGlo, 24 h; inhibition, % at 12.6 µM; 360,000 tested, 1.2% active;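 active = mean replicate inhibition at least 60% with every replicate also reaching 60%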;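 note: luciferase light reporting Pax8 driven TPO promoter activity; plate controls were median of neutral control wells for no effect and mitoxantrone controls for full effect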
EWS-Fli inh: blocks EWS/Fli oncoprotein-driven transcription; A673 NR0B1-luciferase reporter, viability-normalised; inhibition, % at 12.6 µM; 350,000 tested, 0.67% active; AID 651661;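 active = mean inhibition of at least 50% after viability correction, with every replicate also passing that limit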;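 note: firefly luciferase signal divided by Alamar Blue viability fluorescence both relative to DMSO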
FN deposit inh: fibronectin deposition inhibition; AH1F fibroblasts, Alexa488-fibronectin deposition fluorescence, overnight; inhibition, % at 12.6 µM; 350,000 tested, 0.086% active; AID 743247;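 active = mean inhibition across replicates of 30% or more, regardless of how many single replicates reach that level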;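 note: positive control wells lacked labelled fibronectin entirely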
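Assay system: AH1F fibroblast monolayer, labelled fibronectin deposition. Amount: 10000 cells per well. Also added: labelled fibronectin 24 nM. Compound: single-point pinned compound. Incubation: cell attachment 1 h, compound and FN exposure overnight. Detection: fluorescence after three HBSS washes, excitation 485 nm, emission 525 nm. Read-out: inhibition of fibronectin deposition signal.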
An asterisk follows results filed as active; i = inactive; ? = inconclusive; . = not tested or not shown; [ ] = remark or other dose. Compounds with a hit are over-represented: about 2.5% of the library has one in this group of screens.

SMILES | N-glyco inh | AF4-AF9 inh | Env fusion inh | PAX8 inh HTS | EWS-Fli inh | FN deposit inh
O=C(C1CCN(S(=O)(=O)c2cccnc2)CC1)N1CCN(c2ccc(Cl)cc2)CC1 | -6 | 2 | 1 | 67* | 6 | 2
C[C@@H]1CCCCO[C@H](CN(C)Cc2ccc(Cl)c(Cl)c2)[C@@H](C)CN([C@@H](C)CO)C(=O)c2cc(NS(=O)(=O)c3ccccc3)ccc2O1 | . | 1 | 36[16.7 µM] | 103* | 19 | .
Cc1cc(NC(=O)c2ccc3c(c2)OCCO3)ccc1NC(=O)c1cc2ccccc2o1 | -6 | -6 | 1 | -16 | -52 | -7
C[C@H]1CCCCO[C@@H](CN(C)Cc2ccc3c(c2)OCO3)[C@@H](C)CN([C@@H](C)CO)C(=O)c2cc(NS(=O)(=O)c3ccc(Cl)cc3)ccc2O1 | . | 17 | -66[16.7 µM] | 37 | 15 | -8
CN(C)CCNC(=O)c1cccc(-c2cnc3c(NC=O)cc(/C=C/c4ccccc4)cn23)c1 | -7 | 34* | -25 | ? | 15 | -1
C/C(=N\NC(=O)c1ccc(Cl)c(Cl)c1)c1ccccn1 | -8 | 4 | -159 | 63* | -1 | 4
OC[C@H]1O[C@@H](n2cnc3c(Nc4ccccc4)ncnc32)[C@H](O)[C@@H]1O | 4 | 1 | -5 | -15 | -40 | -6
CCCOCc1ccc(O)c2ncccc12 | 0 | -3 | 16 | 31 | 30 | 0
CCN1C=CC(=C2C(=O)c3ccccc3C2=O)C=C1 | -25 | . | 73* | . | . | .
C[C@@H]1CN([C@@H](C)CO)C(=O)c2cc(NC(=O)c3ccccc3)ccc2O[C@@H](C)CCCCO[C@H]1CN(C)Cc1ccc(C(=O)O)cc1 | . | -2 | 62*[16.7 µM] | 6 | -7 | 4
O=[N+]([O-])c1ccc(O)c(/C=N/Nc2nc3ccccc3[nH]2)c1 | -9 | 32* | 26 | 27 | -12 | 11
CN1CCc2cc3c(c4c2[C@H]1[C@H](O)c1ccccc1-4)OCO3 | 33* | -3 | -170 | -4 | -2 | 2
Cc1noc(C)c1S(=O)(=O)N(C)C[C@@H]1Oc2ccc(NC(=O)Nc3cccc4ccccc34)cc2CC(=O)N([C@H](C)CO)C[C@@H]1C | . | 0 | 79*[16.7 µM] | -8 | -13 | 5
Cc1ccc(S(=O)(=O)NCC[C@H]2CC[C@@H](NC(=O)c3cnccn3)[C@@H](CO)O2)cc1 | . | 0 | -18[16.7 µM] | -14 | 6 | .
COc1cc2cc(-c3ccc(OC)c(OC)c3C)nc(N)c2cc1OC | -12 | 13 | -32 | 71* | 52* | -12
N=c1c2c(n(Cc3ccc(Br)cc3)c3c1CCC3)CCCC2 | 7 | 5 | 70* | 78* | 40 | 10
COc1cccc2c(N/N=C/c3ccccc3)cc(C)nc12 | -2 | 5 | 20 | -6 | 6 | 2
CCOC(=O)Cn1c(S(=O)(=O)Cc2ccccc2Cl)nc(-c2ccccc2)c1-c1ccccc1 | -11 | 8 | . | . | -13 | .
NC(=O)C(C(=O)/C=C/c1ccc(Cl)cc1)=C1SCCS1 | -12 | -16 | -104 | 89* | -8 | 13
O=C(c1nnsc1S(=O)(=O)c1ccc(Cl)cc1)N1CCOCC1 | -19 | -18 | 27 | 93* | 1 | 11
CCOc1ccccc1N(CC(=O)Nc1ccc(S(=O)(=O)N2CCOCC2)cc1)S(=O)(=O)c1ccc(Cl)cc1 | -2 | 6 | . | 62* | -6 | -1
Cc1cc(C)c(S(=O)(=O)c2ccc(Cl)cc2)c(Cl)n1 | -1 | 0 | 4 | 9 | 4 | -1
Cn1cnc(S(=O)(=O)N[C@H]2C=C[C@H](CC(=O)Nc3ccc(-c4ccccc4)cc3)O[C@H]2CO)c1 | . | 1 | -17[16.7 µM] | 2 | -4 | 3
Cc1cccc(NC(=O)CSCC(=O)Nc2ccc(N3CCOCC3)cc2N2CCOCC2)c1 | 2 | 4 | 10 | 3 | -6 | -5
CC(C)(C)n1nnnc1C(c1cccc(C#N)c1)N1CCN2CCCC2C1 (stereo not drawn) | 2 | . | -74 | . | . | -1
SMILES | N-glyco inh | AF4-AF9 inh | Env fusion inh | PAX8 inh HTS | EWS-Fli inh | FN deposit inh
COc1ccc(Nc2c3c(nc4ccccc24)CCC3)cc1 | 5 | 9 | 35 | 33 | 30 | 5
CCCCC[C@@H](C)N1C[C@H](COCc2ccccc2)Oc2cc(N3CCC[C@H]3C(N)=O)ccc2S1(=O)=O | . | 0 | 76* | 0 | 3 | -2
COc1ccc(/C(C)=N/NC(=O)c2cccc(S(=O)(=O)N3CCCC3)c2)c(O)c1 | -9 | -15 | 82* | 66* | -1 | 6
CNC[C@H]1OCCCC[C@H](C)Oc2ccc(NS(=O)(=O)c3ccc(OC)cc3)cc2C(=O)N([C@@H](C)CO)C[C@@H]1C | . | -1 | 6[16.7 µM] | -26 | 4 | .
Cc1ccccc1-c1ccc2c(c1)O[C@@H](CN(C)Cc1ccncc1)[C@H](C)CN([C@H](C)CO)S2(=O)=O | . | 12 | 36[16.7 µM] | . | 66* | .
Cn1nc(CC(=O)NCc2ccc(C(F)(F)F)cc2)c2ccccc2c1=O | 6 | . | 71* | 18 | . | -2
CCCC(=O)Nc1ccc2c(c1)OC[C@@H](C)N(C(=O)CN(C)C)C[C@@H](C)[C@@H](OC)CN(C)C2=O | . | . | 7[16.7 µM] | 0 | -1 | 2
CCNC(=O)C[C@H]1CC[C@H]2[C@H](COc3ccc(NC(=O)c4cc(C)on4)cc3C(=O)N2C)O1 | . | 0 | -7[16.7 µM] | -6 | 13 | 2
O=[N+]([O-])c1cc(CN2CCN(c3cccc(C(F)(F)F)c3)CC2)c2cccnc2c1O | . | 36* | 52 | 53 | 43 | 0
Cc1ccc(S(=O)(=O)Nc2ccc3c(c2)C(=O)N([C@@H](C)CO)C[C@H](C)[C@@H](CN(C)CC2CCCCC2)OCCCC[C@H](C)O3)cc1 | . | 17 | 38[16.7 µM] | 32 | -5 | .
CC1CCN(c2ccc(-c3cccs3)nn2)CC1 | -18 | -1 | 16 | 84* | 89* | 0
CCCNC(=O)N1C[C@@H]2[C@H](c3ccccc31)[C@@H](CO)N2Cc1cc(F)ccc1F | . | -1 | . | -2 | 2 | .
CC(=O)c1c(C)[nH]c(C(=O)Nc2nc(C)cs2)c1C | -17 | 3 | 27 | 58 | 74* | -1
CCCNc1ncnc2ccc(Br)cc12 | . | -8 | 22[16.7 µM] | 7 | -9 | .
C[C@@H]1CN([C@@H](C)CO)C(=O)c2cccc(NC(=O)c3nc4ccccc4s3)c2O[C@H]1CN(C)S(C)(=O)=O | . | -3 | 16[16.7 µM] | . | 1 | .
